Activity calls are given as the source filed them.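 The calls were made as follows: active = IC50 at or below 20 µM; inactive = the rest.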
What follows are molecules tested on Jurkat NF-kB luciferase, PMA/ionomycin, luminescence 16 h (assay: NF-kB reporter inhibition in Jurkat T cells, SAR follow-up, counter-screen for B-cell antigen receptor NF-kB inhibitors, cell-based, luminescence (AID 504516)).
In short: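 Detection: SteadyGlo luminescence | System: Jurkat NF-kB luciferase reporter cells | Quantity: 8000 reporter cells per well | Doses: Test compounds in dose-response series | Timing: 1 h compound pre-incubation, 16 h agonist exposure, 37 °C | Control set: DMSO-only and no-agonist wells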

Structure (SMILES) | IC50
CCOc1ccc(-c2nc(CSCC(=O)NC(C)(C)C)c(C)o2)cc1 | 10.8 µM
Cc1oc(-c2ccc(OC(F)(F)F)cc2)nc1CSCC(=O)O | 0.22 µM
CCOc1ccc(-c2nc(CSCC(=O)NC)c(C)o2)cc1 | > 79 µM (inactive)
CCCCc1ccc(-c2noc(CCC(=O)NC(C)(C)C)n2)cc1 | 1.62 µM
C#CCNC(=O)CSCc1nc(-c2ccc(OCC)cc2)oc1C | > 79 µM (inactive)
Cc1ccc(-c2nc(CSCC(=O)NC3CC3)c(C)o2)cc1 | > 79 µM (inactive)
COc1cccc(-c2cc(=O)c3cc(NC(=O)c4ccc(N(C)C)cc4)ccc3[nH]2)c1 | > 79 µM (inactive)
CCCOc1ccc(-c2nc(CSCC(=O)O)c(C)o2)cc1 | < 0.15 µM
CCNC(=O)CCc1nc(-c2ccccc2Cl)no1 | > 79 µM (inactive)
CNC(=O)CCc1nc(-c2ccc(C(C)(C)C)cc2)no1 | > 79 µM (inactive)
CCc1ccc(-c2nc(CSCC(=O)NC3CC3)c(C)o2)cc1 | > 79 µM (inactive)
CCNC(=O)CCc1nc(-c2cccc(OC)c2)no1 | > 79 µM (inactive)
O=C(O)CCc1nc(-c2ccccc2)no1 | > 79 µM (inactive)
O=C(CCc1nc(-c2ccccc2)no1)NC1CC1 | > 79 µM (inactive)
CCNC(=O)CCc1nc(-c2ccccc2)no1 | > 79 µM (inactive)
CCNC(=O)CCc1nc(-c2ccccc2C)no1 | > 79 µM (inactive)
CNC(=O)CCc1nc(-c2ccccc2)no1 | > 79 µM (inactive)
CC(C)c1ccc(-c2noc(CCC(=O)NC3CC3)n2)cc1 | > 79 µM (inactive)
CCN(CC)C(=O)CCc1nc(-c2ccc(C(C)(C)C)cc2)no1 | 16.4 µM
CCc1ccc(-c2nc(CSCC(=O)NC3CC3)c(-c3ccccc3)o2)cc1 | 72.8 µM (inactive)
Cc1oc(-c2ccc(C(F)(F)F)cc2)nc1CSCC(=O)O | 0.52 µM
CCOc1ccc(-c2nc(CSCC(=O)NC3CCC3)c(C)o2)cc1 | 26.4 µM (inactive)
CCOc1ccc(-c2nc(CSCC(=O)N3CCOCC3)c(C)o2)cc1 | > 79 µM (inactive)
CC(C)(C)c1ccc(-c2noc(CCC(N)=O)n2)cc1 | 0.19 µM
CC(C)Nc1ccc(C(CC(=O)O)NC(=O)c2ccccc2)cc1[N+](=O)[O-] (stereo not drawn) | > 79 µM (inactive)
CCNC(=O)CCc1nc(-c2cccc(C)c2)no1 | > 79 µM (inactive)

Structure (SMILES) | IC50
CCOc1ccc(-c2nc(CSCC(N)=O)c(C)o2)cc1 | > 79 µM (inactive)
COc1ccc(-c2nc(CSCC(=O)NCc3ccco3)c(C)o2)cc1 | > 79 µM (inactive)
CCCCc1ccc(-c2noc(CCC(=O)NCC)n2)cc1 | > 79 µM (inactive)
Cc1oc(-c2ccc(OC(F)(F)F)cc2)nc1CSCC(=O)NC1CC1 | > 79 µM (inactive)
CCOc1ccccc1-c1nc(CSCC(=O)O)c(C)o1 | > 79 µM (inactive)
CCOc1cccc(-c2nc(CSCC(=O)NC3CC3)c(C)o2)c1 | > 79 µM (inactive)
CC(C)(C)c1ccc(-c2noc(CCC(=O)O)n2)cc1 | 0.2 µM
CCCCc1ccc(-c2noc(CCC(=O)NC(C)CC)n2)cc1 (stereo not drawn) | 0.41 µM
CCNC(=O)CCc1nc(-c2ccc(OCC)cc2)no1 | > 79 µM (inactive)
CNC(=O)CCc1nc(-c2ccc(C(C)C)cc2)no1 | > 79 µM (inactive)
Cc1oc(-c2ccccc2)nc1CSCC(=O)NCc1ccco1 | > 79 µM (inactive)
CCC(C)NC(=O)CCc1nc(-c2ccccc2)no1 (stereo not drawn) | > 79 µM (inactive)
CC(C)c1ccc(-c2noc(CCC(=O)NC(C)(C)C)n2)cc1 | 15.2 µM
CCOc1ccc(-c2nc(CSCC(=O)NCC3CC3)c(C)o2)cc1 | 20.9 µM (inactive)
COc1ccc(C(=O)Nc2ccc3[nH]c(-c4cccc(OC)c4)cc(=O)c3c2)cc1 | > 79 µM (inactive)
CCOc1ccc(-c2nc(CSCC(=O)NCc3ccco3)c(C)o2)cc1 | 25.4 µM (inactive)
CCNC(=O)CCc1nc(-c2ccc(C(C)C)cc2)no1 | > 79 µM (inactive)
CCOc1ccc(-c2nc(CSCC(=O)NC3CC3)c(C)o2)cc1 | > 79 µM (inactive)
COc1ccc(-c2nc(CSCC(=O)NC3CC3)c(C)o2)cc1 | > 79 µM (inactive)
CC(C)(C)NC(=O)CCc1nc(-c2ccccc2)no1 | > 79 µM (inactive)
CN(C)C(=O)CCc1nc(-c2ccc(C(C)(C)C)cc2)no1 | 71.3 µM (inactive)
CCCOc1ccc(-c2nc(CSCC(=O)NC3CC3)c(C)o2)cc1 | > 79 µM (inactive)
CCOc1ccc(-c2nc(CSCC(=O)O)c(C)o2)cc1 | < 0.15 µM
CCNC(=O)CCc1nc(-c2cccc(F)c2)no1 | > 79 µM (inactive)
CCCCOc1ccc(-c2nc(CSCC(=O)NCc3ccco3)c(C)o2)cc1 | > 79 µM (inactive)
CCc1ccc(-c2nc(CSCC(=O)NCc3ccco3)c(C)o2)cc1 | > 79 µM (inactive)

Structure (SMILES) | IC50
Cc1oc(-c2ccc(C(F)(F)F)cc2)nc1CSCC(=O)NC1CC1 | > 79 µM (inactive)
CC(C)(C)c1ccc(-c2noc(CCC(=O)NC3CCC3)n2)cc1 | 0.94 µM
CCOC(=O)CC(NC(=O)c1ccc(Br)cc1)c1ccc(F)c([N+](=O)[O-])c1 (stereo not drawn) | 42.7 µM (inactive)
CCCCc1ccc(-c2noc(CCC(=O)NC)n2)cc1 | > 79 µM (inactive)
Cc1ccc(-c2nc(CSCC(=O)NCc3ccco3)c(C)o2)cc1 | > 79 µM (inactive)
CCc1ccc(-c2noc(CCC(=O)NC(C)CC)n2)cc1 (stereo not drawn) | > 79 µM (inactive)
CCNC(=O)CCc1nc(-c2ccc(CC)cc2)no1 | > 79 µM (inactive)
CCCOc1ccc(-c2nc(CSCC(=O)NCc3ccco3)c(C)o2)cc1 | > 79 µM (inactive)
CCC(C)NC(=O)CCc1nc(-c2ccc(C(C)(C)C)cc2)no1 (stereo not drawn) | > 79 µM (inactive)
CCOc1ccc(-c2nc(CSCC(=O)N(C)C)c(C)o2)cc1 | > 79 µM (inactive)
COc1cccc(-c2cc(=O)c3cc(NC(=O)c4ccccc4)ccc3[nH]2)c1 | > 79 µM (inactive)
CCc1ccc(-c2noc(CCC(=O)NC3CC3)n2)cc1 | > 79 µM (inactive)
CCCCOc1ccc(-c2nc(CSCC(=O)NC3CC3)c(C)o2)cc1 | > 79 µM (inactive)
CCC(C)NC(=O)CCc1nc(-c2ccc(C(C)C)cc2)no1 (stereo not drawn) | > 79 µM (inactive)
COC(=O)CCc1nc(-c2ccc(C(C)(C)C)cc2)no1 | < 0.16 µM
CCOc1ccccc1-c1nc(CSCC(=O)NC2CC2)c(C)o1 | > 79 µM (inactive)
CCCCOc1ccc(-c2nc(CSCC(=O)O)c(C)o2)cc1 | < 0.15 µM
CCNC(=O)CCc1nc(-c2ccc(C(C)(C)C)cc2)no1 | > 79 µM (inactive)
CCc1ccc(-c2noc(CCC(=O)NC)n2)cc1 | > 79 µM (inactive)
CCOc1ccc(-c2nc(CSCC(=O)NC3CC3)c(-c3ccccc3)o2)cc1 | 54.6 µM (inactive)
CCOc1ccc(-c2noc(CCC(=O)O)n2)cc1 | 9.25 µM
CC(C)(C)c1ccc(-c2noc(CCC(=O)NC3CC3)n2)cc1 | 58.7 µM (inactive)
CCc1ccc(-c2noc(CCC(=O)NC(C)(C)C)n2)cc1 | > 79 µM (inactive)
CCNC(=O)CCc1nc(-c2c(Cl)cccc2Cl)no1 | > 79 µM (inactive)
Cc1oc(-c2ccccc2)nc1CSCC(=O)NC1CC1 | > 79 µM (inactive)
CCCCc1ccc(-c2noc(CCC(=O)NC3CC3)n2)cc1 | 1.25 µM
